# Measurements: ChEMBL document CHEMBL1153592, “1,8-Naphthyridine-3-carboxamide derivatives with anticancer and anti-inflammatory activity” (Eur J Med Chem, 2009)
# Activity calls are given as the source filed them. The calls are words filed in the database; no cut-off is given here.
# How the values were obtained:
# [1] = Cytotoxicity against mouse NIH/3T3 cells at 10 uM after 72 hrs by MTT assay; assay type: cell-based; conditions: nih3t3, 72 h
# Procedure, shortened: (§1)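 Three-day MTT screen with 5000–10,000 cells/well and 72 h compound exposure at the top screening concentration. After 3 h of MTT uptake, lysis with 10% SDS–0.01 N HCl, then A540 read after 1 h. % cytotoxicity = (1 − X/R1)×100, where X is treated minus blank absorbance and R1 is untreated control absorbance.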
# [2] = Antiinflammatory activity in C57BL/6 mouse DC assessed as inhibition of LPS-induced IL1-beta production at 0.1 ug/ml after 24 hrs by ELISA; assay type: functional
# Procedure, shortened: (§2)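 Dendritic cells grown from femoral bone marrow of 8–12-week-old C57BL/6 mice in RPMI-1640 with 10% FBS and 20 ng/ml rmGM-CSF at 37 °C, 5% CO2. Day-6 immature DCs were stimulated with 10 ng/ml LPS plus compound for 24 h. Supernatant cytokine/chemokine measured by ELISA (pg/ml); % change = (B−A)/A×100, versus LPS-stimulated DCs alone.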
# HBL-100 [3] = experiment: Cytotoxicity against human HBL100 cells at 10 uM after 72 hrs by MTT assay; assay type: functional, cell-based; procedure, shortened: as §1
# SW-620 [4] = experiment: Cytotoxicity against human SW620 cells at 10 uM after 72 hrs by MTT assay; assay type: functional, cell-based; procedure, shortened: as §1
# [5] = Antiinflammatory activity in C57BL/6 mouse DC assessed as inhibition of LPS-induced IL-6 production at 1 ug/ml after 24 hrs by ELISA; assay type: functional; procedure, shortened: as §2
# PA-1 [6] = experiment: Cytotoxicity against human PA1 cells at 10 uM after 72 hrs by MTT assay; assay type: functional, cell-based; procedure, shortened: as §1
# [7] = Antiinflammatory activity in C57BL/6 mouse DC assessed as inhibition of LPS-induced IL1-beta production at 1 ug/ml after 24 hrs by ELISA; assay type: functional; procedure, shortened: as §2
# [8] = Antiinflammatory activity in C57BL/6 mouse DC assessed as inhibition of LPS-induced IL-6 production at 0.1 ug/ml after 24 hrs by ELISA; assay type: functional; procedure, shortened: as §2
# MIA PaCa-2 [9] = experiment: Cytotoxicity against human MIAPaCa2 cells at 10 uM after 72 hrs by MTT assay; assay type: functional, cell-based; procedure, shortened: as §1
# K562 [10] = experiment: Cytotoxicity against human K562 cells at 10 uM after 72 hrs by MTT assay; assay type: functional, cell-based; procedure, shortened: as §1
# DU-145 [11] = experiment: Cytotoxicity against human DU145 cells at 10 uM after 72 hrs by MTT assay; assay type: functional, cell-based; procedure, shortened: as §1
# A549 [12] = experiment: Cytotoxicity against human A549 cells at 10 uM after 72 hrs by MTT assay; assay type: functional, cell-based; procedure, shortened: as §1
# ECV-304 [13] = experiment: Cytotoxicity against human ECV304 cells at 10 uM after 72 hrs by MTT assay; assay type: functional, cell-based; procedure, shortened: as §1
# KB [14] = experiment: Cytotoxicity against human KB cells at 10 uM after 72 hrs by MTT assay; assay type: functional, cell-based; procedure, shortened: as §1
# [15] = Antiinflammatory activity in C57BL/6 mouse DC assessed as inhibition of LPS-induced TNFalpha production at 1 ug/ml after 24 hrs by ELISA; assay type: functional; procedure, shortened: as §2
# [16] = Antiinflammatory activity in C57BL/6 mouse DC assessed as inhibition of LPS-induced IP-10 production at 1 ug/ml after 24 hrs by ELISA; assay type: functional; procedure, shortened: as §2
# [17] = Antiinflammatory activity in C57BL/6 mouse DC assessed as inhibition of LPS-induced IP-10 production at 0.1 ug/ml after 24 hrs by ELISA; assay type: functional; procedure, shortened: as §2
# [18] = Antiinflammatory activity in C57BL/6 mouse DC assessed as inhibition of LPS-induced TNFalpha production at 0.1 ug/ml after 24 hrs by ELISA; assay type: functional; procedure, shortened: as §2
# [19] = Cytotoxicity against mouse NIH/3T3 cells after 72 hrs by MTT assay; assay type: cell-based, NIH3T3
# SW-620 [20] = experiment: Cytotoxicity against human SW620 cells after 72 hrs by MTT assay; assay type: functional, cell-based; conditions: SW-620, 72 h
# HBL-100 [21] = experiment: Cytotoxicity against human HBL100 cells after 72 hrs by MTT assay; assay type: functional, cell-based; conditions: HBL-100, 72 h
# KB [22] = experiment: Cytotoxicity against human KB cells after 72 hrs by MTT assay; assay type: functional, cell-based
# A549 [23] = experiment: Cytotoxicity against human A549 cells after 72 hrs by MTT assay; assay type: functional, cell-based; conditions: A549, 72 h
# K562 [24] = experiment: Cytotoxicity against human K562 cells after 72 hrs by MTT assay; assay type: functional, cell-based; conditions: K562, 72 h
# PA-1 [25] = experiment: Cytotoxicity against human PA1 cells after 72 hrs by MTT assay; assay type: functional, cell-based; conditions: PA-1, 72 h
# DU-145 [26] = experiment: Cytotoxicity against human DU145 cells after 72 hrs by MTT assay; assay type: functional, cell-based; conditions: DU-145, 72 h
# ECV-304 [27] = experiment: Cytotoxicity against human ECV304 cells after 72 hrs by MTT assay; assay type: functional, cell-based; conditions: Homo sapiens, ECV-304, 72 h; read-out: IC50
# MIA PaCa-2 [28] = experiment: Cytotoxicity against human MIAPaCa2 cells after 72 hrs by MTT assay; assay type: functional, cell-based; conditions: MIA PaCa-2, 72 h
Structure (SMILES),Activity [1],inhibition (INH) [2] [%],Activity (HBL-100 [3]),Activity (SW-620 [4]),inhibition (INH) [5] [%],Activity (PA-1 [6]),inhibition (INH) [7] [%],inhibition (INH) [8] [%],Activity (MIA PaCa-2 [9]),Activity (K562 [10]),Activity (DU-145 [11]),Activity (A549 [12]),Activity (ECV-304 [13]),Activity (KB [14]),inhibition (INH) [15] [%],inhibition (INH) [16] [%],inhibition (INH) [17] [%],inhibition (INH) [18] [%],IC50 (SW-620 [20]) [µM],IC50 (HBL-100 [21]) [µM],other results
C#CCn1cc(C(=O)NC(CC(=O)Nc2ccccn2)c2ccccc2)c(=O)c2cccnc21 (centres undefined),Not Active,34.1,inactive,inactive,74.9,inactive,50.1,74.4,inactive,inactive,inactive,inactive,inactive,inactive,–,–,–,–,–,–,–
C#CCn1cc(C(=O)NC(CC(=O)Nc2ccccc2)c2ccccc2)c(=O)c2cc(F)c(Cl)nc21 (centres undefined),–,84.8,–,–,96,–,106.8,60,–,–,–,–,–,–,99,102.4,17.3,80,5.7,9.3,"IC50 ([19]; Mus musculus, NIH3T3, 72 h, read-out: IC50): 9.7 µM; IC50 (KB [22]): > 10 µM; IC50 (A549 [23]): > 10 µM; IC50 (K562 [24]): 6.6 µM; IC50 (PA-1 [25]): 2100 nM; IC50 (DU-145 [26]): 5.9 µM; IC50 (ECV-304 [27]): > 10 µM; IC50 (MIA PaCa-2 [28]): 6.9 µM"
C#CCn1cc(C(=O)NC(CC(=O)NC2CCCC2)c2ccccc2)c(=O)c2cccnc21 (centres undefined),Not Active,62.4,inactive,inactive,–,inactive,52.1,–,inactive,inactive,inactive,inactive,inactive,inactive,34.7,25,38.8,19.3,–,–,–
C#CCn1cc(C(=O)NC(CC(=O)Nc2ccccc2)c2ccccc2)c(=O)c2cccnc21 (centres undefined),–,75.1,–,–,–,–,78.5,–,–,–,–,–,–,–,29.7,33.1,31.7,19.1,> 10,> 10,IC50 ([19]; nih3t3): Not Active; IC50 (KB [22]): > 10 µM; IC50 (A549 [23]): > 10 µM; IC50 (K562 [24]): > 10 µM; IC50 (PA-1 [25]): > 10000 nM; IC50 (DU-145 [26]): 7.2 µM; IC50 (ECV-304 [27]): > 10 µM; IC50 (MIA PaCa-2 [28]): > 10 µM
